Data set [1] in a line: T1/2 in mouse liver microsome assays. Type of data set: in vitro ADME. The following applies: liver microsomes. In short, it runs like this: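 Test compound incubated with mouse liver microsomes at 37 °C. The amount of unmodified compound remaining was measured after 30 min as a single-point stability read. T1/2 (min) was calculated from these incubations. Dextromethorphan served as the positive control.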
(In general: Liver microsomes are a subcellular fraction often used to study metabolism.)

A short description of the next data set: solubility. The following applies: excluded from further study. Format: physicochemical.
Another data set deals with HeLaC3 cells. As to the kind of experiment: total tau. Format: cell-based. Particulars: 24 h, Western blot. A general note: In western blotting, separated proteins are transferred to a membrane and probed.
Data set [2] can be described thus: mouse liver microsome stability, compound remaining after 30 minutes. Format: in vitro ADME. The following applies: unmodified compound remaining after incubation with mouse liver microsomes for 30 minutes at 37 °C.
The conditions of data set [3]: mouse liver microsome assays; cited from earlier work.
The next data set relates to tau. Particulars: cited from earlier work.

Like-named read-outs stand apart in the source and are kept apart here.

For the compound `CCn1c(=O)/c(=C2\Sc3cccc(Cl)c3N2C)s/c1=C\c1ccccn1` [Compound 5], in data set [1], the half-life (in general, the time in which the quantity being followed falls by half) was about 20 min.

Take `CCn1c(=O)/c(=C2\Sc3ccc(Cl)cc3N2C)s/c1=C\c1ccccn1` [Compound 6]: the half-life in data set [1] is about 20 min. With `CCn1c(=O)/c(=C2\Sc3cccc(Cl)c3N2C)s/c1=C\c1ccncc1` [Compound 14], the solubility result in “solubility” is given as “poor solubility”. On to `CCn1c(=O)/c(=C2\Sc3ccc(Cl)cc3N2C)s/c1=C\c1ccncc1` [Compound 15], for which the “cellular stress (levels of Hsp72 and Hsp90)” value in the data set on HeLaC3 cells was “did not activate cellular stress”. As for `CCn1c(=O)/c(=C2\Sc3cc(Cl)ccc3N2C)s/c1=C\c1ccncc1` [Compound 16], the half-life in data set [1] is about 20 min. With `CCn1c(=O)/c(=C2\Sc3c(Cl)cccc3N2C)s/c1=C\c1ccncc1` [Compound 17], the solubility result in the data set “solubility” was “poor solubility”. As to `CCn1c(=O)/c(=C2\Sc3ccccc3N2C)s/c1=C\c1ccccn1` [YM-08], the “Percentage at T30min” value in data set [2] was “below the limit of detection”. Besides, the half-life result in data set [3] is given as “less than three minutes”. Turning to YM-01, the “concentration promoting tau degradation” value in the data set on tau is on record as ~ 1 μM.

Values taken from paper PMC8805511 (Bioorganic & medicinal chemistry letters, 2021).
